ChEMBL document CHEMBL4392833, “Thiazolyl-pyrazole derivatives as potential antimycobacterial agents” (Bioorg Med Chem Lett, 2019)
Values after ≈ are worked out from the molar mass of the structure shown.

Assays:
[1] = test system: Mycobacterium tuberculosis; experiment: Antitubercular activity against dormant stage of Mycobacterium tuberculosis H37Ra ATCC 25177 assessed as growth inhibition at 30 ug/ml after 12 days by XRMA relative to control; assay type: functional; details: H37Ra ATCC 25177, 288 h
[2] = test system: Mycobacterium tuberculosis; experiment: Antitubercular activity against dormant stage of Mycobacterium tuberculosis H37Ra ATCC 25177 assessed as growth inhibition at 10 ug/ml after 12 days by XRMA relative to control; assay type: functional; details: H37Ra ATCC 25177, 288 h
[3] = test system: Mycobacterium tuberculosis; experiment: Antitubercular activity against dormant stage of Mycobacterium tuberculosis H37Ra ATCC 25177 assessed as growth inhibition at 3 ug/ml after 12 days by XRMA relative to control; assay type: functional; details: H37Ra ATCC 25177, 288 h
[4] = test system: Mycobacterium tuberculosis; experiment: Antitubercular activity against dormant stage of Mycobacterium tuberculosis H37Ra ATCC 25177 infected in human THP1 cells by nitrate reductase assay; assay type: functional, organism-based; details: for MIC90: H37Ra ATCC 25177; for IC50: H37Ra ATCC 25177, THP-1
[5] = test system: Mycobacterium tuberculosis; experiment: Antitubercular activity against dormant stage of Mycobacterium tuberculosis H37Ra ATCC 25177 by two fold dilution technique; assay type: functional
Summary of the method: (§1)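 MIC against dormant-stage bacilli, read out by XTT reduction menadione assay (XRMA), with rifampicin MIC determined the same way as reference.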

THP-1 [6] = experiment: Cytotoxicity against human THP1 cells at 30 ug/ml; assay type: cell-based
THP-1 [7] = experiment: Cytotoxicity against human THP1 cells at 10 ug/ml; assay type: cell-based
THP-1 [8] = experiment: Cytotoxicity against human THP1 cells at 3 ug/ml; assay type: cell-based
[9] = (§2) Growth inhibition of human HeLa cells by MTT assay; assay type: cell-based; details: HeLa cells
Summary of the method: (§3)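 Human cancer cell lines were exposed in vitro to a range of compound concentrations. Viability was read by MTT colorimetric assay, and GI50 and GI90 were derived from the concentration series.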

HeLa = experiment: as §2; assay type: cell-based; details: hela; summary of the method: as §3
[10] = (§4) Growth inhibition of human A549 cells by MTT assay; assay type: cell-based; details: A549 cells; summary of the method: as §3
A549 = experiment: as §4; assay type: cell-based; details: a549; summary of the method: as §3
[11] = (§5) Growth inhibition of human PANC1 cells by MTT assay; assay type: cell-based, PANC-1; details: PANC-1 cells; summary of the method: as §3
PANC-1 = experiment: as §5; assay type: cell-based; details: panc-1; summary of the method: as §3
[12] = test system: Mycobacterium tuberculosis; experiment: Antitubercular activity against dormant stage of Mycobacterium tuberculosis H37Ra ATCC 25177 after 12 days by XRMA; assay type: functional, organism-based; details: H37Ra ATCC 25177, 288 h; summary of the method: as §1
[13] = Growth inhibition of human THP1 cells; assay type: cell-based; details: THP-1 cells

Structure (SMILES) | inhibition at 30 µg/mL [1] | inhibition at 10 µg/mL [2] | inhibition at 3 µg/mL [3] | MIC90 [4] | IC50 [4] | MIC90 [5] | Activity (THP-1 [6]) | Activity (THP-1 [7]) | Activity (THP-1 [8]) | GI50 [9] | GI90 (HeLa) | GI50 [10] | GI90 (A549) | GI50 [11] | GI90 (PANC-1) | IC50 [12] | GI50 [13]
Cc1nc(C)c(-c2nn(-c3ccc(F)cc3)cc2/C=C/C(=O)c2cc(Br)ccc2O)s1 | 27.5% | 9% | 23.5% | > 30 µg/mL | > 30 µg/mL | > 30 µg/mL | 24.98% | 21.42% | 20.41% | 4.88 µg/mL (≈ 9.79 µM) | 44.94 µg/mL (≈ 90.2 µM) | > 250 µg/mL | > 250 µg/mL | > 250 µg/mL | > 250 µg/mL | > 30 µg/mL | 
Cc1nc(C)c(-c2nn(-c3ccc(F)cc3)cc2-c2cc(=O)c3cc(Cl)c(C)cc3o2)s1 | 93.7% | 23.2% | 53.5% | 2.94 µM | 670 nM | 3.69 µM | 24.65% | 16.62% | 12.82% | 16.7 µg/mL (≈ 35.8 µM) | 53.48 µg/mL (≈ 115 µM) | > 250 µg/mL | > 250 µg/mL | > 250 µg/mL | > 250 µg/mL | 1670 nM | > 30 µg/mL
Cc1nc(C)c(-c2nn(-c3ccc(F)cc3)cc2/C=C/C(=O)c2cc(Cl)cc(Cl)c2O)s1 | 30.5% | 26.8% | 20.4% | > 30 µg/mL | > 30 µg/mL | > 30 µg/mL | 49.76% | 17.69% | 15.71% | > 250 µg/mL | > 250 µg/mL | > 250 µg/mL | > 250 µg/mL | > 250 µg/mL | > 250 µg/mL | > 30 µg/mL | 
Cc1nc(C)c(-c2nn(-c3ccc(F)cc3)cc2C2CC(c3c(O)cc(C)c(Cl)c3C)=NN2)s1 (stereo not drawn) | 93.7% | 95.4% | 91% | 1.23 µM | 440 nM | 5.04 µM | 18.32% | 15.45% | 9.52% | 25.2 µg/mL (≈ 50.8 µM) | 46.87 µg/mL (≈ 94.5 µM) | 43.4 µg/mL (≈ 87.4 µM) | 88.98 µg/mL (≈ 179 µM) | 41.6 µg/mL (≈ 83.9 µM) | 77.64 µg/mL (≈ 157 µM) | 80 nM | > 30 µg/mL
Cc1ccc2oc(-c3cn(-c4ccc(F)cc4)nc3-c3sc(C)nc3C)cc(=O)c2c1 | 92.2% | 88.6% | 47.8% | 1.23 µM | 160 nM | 5.89 µM | 4.94% | 2.34% | 0.8% | > 250 µg/mL | > 250 µg/mL | > 250 µg/mL | > 250 µg/mL | > 250 µg/mL | > 250 µg/mL | 1070 nM | > 30 µg/mL
Cc1ccc(O)c(C2=NNC(c3cn(-c4ccc(F)cc4)nc3-c3sc(C)nc3C)C2)c1 (stereo not drawn) | 36.7% | 39.7% | 24.8% | 33.4 µM | 11900 nM | 46.4 µM | 24.05% | 10.7% | 5.94% | > 250 µg/mL | > 250 µg/mL | > 250 µg/mL | > 250 µg/mL | > 250 µg/mL | > 250 µg/mL | 4310 nM | 
CC(=O)O[C@H]1C(=O)[C@@]2(C)[C@H]([C@H](OC(=O)c3ccccc3)[C@]3(O)C[C@H](OC(=O)[C@H](O)[C@@H](NC(=O)c4ccccc4)c4ccccc4)C(C)=C1C3(C)C)[C@]1(OC(C)=O)CO[C@@H]1C[C@@H]2O [PACLITAXEL] |  |  |  |  |  |  |  |  |  |  | 0.075 µg/mL (≈ 0.0878 µM) |  | 0.0706 µg/mL (≈ 0.0827 µM) |  | 5.715 µg/mL (≈ 6.69 µM) |  | 
Cc1nc(C)c(-c2nn(-c3ccc(F)cc3)cc2/C=C/C(=O)c2cc(Cl)ccc2O)s1 | 3.39% | 5.49% | 2.66% | > 30 µg/mL | > 30 µg/mL | > 30 µg/mL | 36.55% | 34.74% | 16.49% | > 250 µg/mL | > 250 µg/mL | > 250 µg/mL | > 250 µg/mL | > 250 µg/mL | > 250 µg/mL | > 30 µg/mL | 
CO[C@H]1/C=C/O[C@@]2(C)Oc3c(C)c(O)c4c(O)c(c(/C=N/N5CCN(C)CC5)c(O)c4c3C2=O)NC(=O)/C(C)=C\C=C\[C@H](C)[C@H](O)[C@@H](C)[C@@H](O)[C@@H](C)[C@H](OC(C)=O)[C@@H]1C [RIFAMPIN] |  |  |  |  |  | 0.91 µM |  |  |  | > 100 µg/mL | > 100 µg/mL | > 100 µg/mL | > 100 µg/mL | > 100 µg/mL | > 100 µg/mL |  | 
Cc1ccc(O)c(C(=O)/C=C/c2cn(-c3ccc(F)cc3)nc2-c2sc(C)nc2C)c1 | 96% | 61.7% | 34.7% | 17.1 µM | 2860 nM | 32.7 µM | 24.3% | 15.3% | 14.14% | 29.9 µg/mL (≈ 68.9 µM) | 77.32 µg/mL (≈ 178 µM) | 47.8 µg/mL (≈ 110 µM) | 136.87 µg/mL (≈ 316 µM) | 52.4 µg/mL (≈ 121 µM) | 114.87 µg/mL (≈ 265 µM) | 5560 nM | 
Cc1nc(C)c(-c2nn(-c3ccc(F)cc3)cc2/C=C/C(=O)c2cc(Cl)c(C)cc2O)s1 | 92.7% | 16.3% | 3.95% | 7.56 µM | 1920 nM | 49.7 µM | 17.45% | 13.26% | 10.73% | 34.9 µg/mL (≈ 74.5 µM) | 87.29 µg/mL (≈ 187 µM) | > 250 µg/mL | > 250 µg/mL | > 250 µg/mL | > 250 µg/mL | 2440 nM | 
Cc1nc(C)c(-c2nn(-c3ccc(F)cc3)cc2/C=C/C(=O)c2c(O)cc(C)c(Cl)c2C)s1 | 10.1% | 9.47% | 3.39% | > 30 µg/mL | > 30 µg/mL | > 30 µg/mL | 41.43% | 18.42% | 13.12% | 59.3 µg/mL (≈ 123 µM) | 128.28 µg/mL (≈ 266 µM) | 33.5 µg/mL (≈ 69.4 µM) | 84.31 µg/mL (≈ 175 µM) | 35.2 µg/mL (≈ 73.1 µM) | 97.41 µg/mL (≈ 202 µM) | > 30000 nM | 
